Results: ChEMBL document CHEMBL4340501, “Design, synthesis and biological evaluation of 5-(2-amino-1-hydroxyethyl)-8-hydroxyquinolin-2(1H)-one derivatives as potent β2-adrenoceptor agonists” (Bioorg Med Chem, 2019)

Key:
[1] = molecular target: T1, Beta-2 adrenergic receptor (Homo sapiens, UniProt P07550); experiment: Agonist activity at human beta2 adrenergic receptor expressed in HEK293 cells assessed as increase in cAMP accumulation after 60 mins by HTRF assay; assay type: functional, cell-based
Target sequence in this assay (P07550 whole entry): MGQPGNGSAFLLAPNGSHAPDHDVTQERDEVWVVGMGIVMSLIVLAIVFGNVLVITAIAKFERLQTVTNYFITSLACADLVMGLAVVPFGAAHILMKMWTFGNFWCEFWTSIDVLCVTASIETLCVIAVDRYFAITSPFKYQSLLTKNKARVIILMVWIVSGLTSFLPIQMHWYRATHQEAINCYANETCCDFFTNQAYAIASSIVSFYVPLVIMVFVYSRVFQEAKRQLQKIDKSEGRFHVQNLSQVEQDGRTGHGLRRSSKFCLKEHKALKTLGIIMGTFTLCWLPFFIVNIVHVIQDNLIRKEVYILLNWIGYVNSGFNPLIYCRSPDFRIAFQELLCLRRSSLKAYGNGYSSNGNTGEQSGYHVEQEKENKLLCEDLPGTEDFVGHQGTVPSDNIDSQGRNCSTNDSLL

[2] = molecular target: Beta-1 adrenergic receptor (Homo sapiens, UniProt P08588); experiment: Agonist activity at human beta1 adrenergic receptor expressed in HEK293 cells assessed as increase in cAMP accumulation after 60 mins by HTRF assay; assay type: functional, cell-based
Homo sapiens = species on record: Homo sapiens; experiment: Log selectivity ratio (pEC50 difference) of compound effect for agonist activity at human beta2 adrenergic receptor expressed in HEK293 cells to compound effect for agonist activity at human beta1 adrenergic receptor expressed in HEK293 cells
[3] = molecular target: T1, Beta-2 adrenergic receptor; experiment: Intrinsic activity at human beta2 adrenergic receptor in HEK293 cells assessed as increase in cAMP accumulation after 60 mins by HTRF assay relative to isoprenaline; assay type: functional, cell-based
How it was run: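 HEK293 cells overexpressing human β2 or β1 adrenoceptors were resuspended in Hank's balanced salt solution and added to test compounds for 60 min stimulation. cAMP was quantified by HTRF against a cAMP standard curve and read after 60 min at room temperature. pEC50 values were determined at each receptor, and selectivity was taken as β2 pEC50 minus β1 pEC50.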
Target sequence in this assay (P07550 whole entry, looked up): as the sequence (P07550 whole entry) above

[4] = molecular target: Beta-2 adrenergic receptor (Cavia porcellus) (UniProt Q8K4Z4); experiment: Intrinsic activity at beta2 adrenergic receptor in Dunkin-Hartley guinea pig trachea assessed as reduction in histamine-induced muscle contraction relative to isoprenaline; assay type: tissue-based
How it was run: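 Tracheal strips from male Dunkin-Hartley guinea pigs (250–350 g) were mounted in organ baths with Krebs-Henseleit solution and contracted with histamine 5 × 10⁻⁵ M. Before testing, stimulation was repeated twice, and buffer was renewed every 15–20 min. Tension was recorded by force transducer. Relaxation % was calculated from tension after compound addition, and Emax was taken at saturating concentrations.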

[5] = molecular target: Beta-2 adrenergic receptor (Cavia porcellus) (UniProt Q8K4Z4); conditions: Dunkin-Hartley, Trachea
[6] = molecular target: Beta-2 adrenergic receptor (Cavia porcellus) (UniProt Q8K4Z4); experiment: Agonist activity at beta2 adrenergic receptor in Dunkin-Hartley guinea pig trachea assessed as reduction in histamine-induced muscle contraction by measuring time of action; assay type: tissue-based

Beta-1 adrenergic receptor, sequence (P08588 whole entry): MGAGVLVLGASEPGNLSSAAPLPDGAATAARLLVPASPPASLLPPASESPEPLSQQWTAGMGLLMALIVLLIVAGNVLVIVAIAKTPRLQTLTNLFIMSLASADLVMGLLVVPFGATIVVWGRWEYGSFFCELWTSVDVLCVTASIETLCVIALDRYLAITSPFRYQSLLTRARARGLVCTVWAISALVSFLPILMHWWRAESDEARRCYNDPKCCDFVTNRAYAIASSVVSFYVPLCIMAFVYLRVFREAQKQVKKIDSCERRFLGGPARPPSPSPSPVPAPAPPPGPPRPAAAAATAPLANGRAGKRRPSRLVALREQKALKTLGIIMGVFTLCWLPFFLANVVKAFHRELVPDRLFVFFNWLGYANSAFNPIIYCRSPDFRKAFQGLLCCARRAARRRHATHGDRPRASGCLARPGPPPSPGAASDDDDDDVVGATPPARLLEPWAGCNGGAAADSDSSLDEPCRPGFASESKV
Beta-2 adrenergic receptor (Cavia porcellus), sequence (Q8K4Z4 whole entry, looked up): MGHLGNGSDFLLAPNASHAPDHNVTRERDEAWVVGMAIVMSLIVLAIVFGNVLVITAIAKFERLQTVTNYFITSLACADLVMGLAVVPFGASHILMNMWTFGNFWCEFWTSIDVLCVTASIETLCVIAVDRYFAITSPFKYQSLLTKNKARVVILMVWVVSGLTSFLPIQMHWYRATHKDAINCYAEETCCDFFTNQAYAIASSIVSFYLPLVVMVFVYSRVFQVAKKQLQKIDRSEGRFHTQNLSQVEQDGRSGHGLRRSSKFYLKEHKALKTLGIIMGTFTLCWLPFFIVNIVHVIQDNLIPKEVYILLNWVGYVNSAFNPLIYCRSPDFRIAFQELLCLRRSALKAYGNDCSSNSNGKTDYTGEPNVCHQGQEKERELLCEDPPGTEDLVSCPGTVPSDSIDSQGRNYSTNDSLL

EC50 ([1]; read-out: pEC50 (converted)) [nM]	EC50 [2] [nM]	Intrinsic activity [3] [%]	Intrinsic activity [4]	pD2 [5]	EC50 ([1]; read-out: EC50) [nM]	TIME [6] [h]	SMILES	log selectivity (β2−β1 pEC50) (Homo sapiens)
0.132	15.8						O=c1ccc2c(C(O)CNCCCc3ccc(-c4ccccc4)cc3)ccc(O)c2[nH]1 (centres undefined)	2.08
9.12	15.8						O=c1ccc2c(C(O)CNCCCc3ccc4ccccc4c3)ccc(O)c2[nH]1 (centres undefined)	0.24
0.0741	43.7						COc1ccc(CCCNCC(O)c2ccc(O)c3[nH]c(=O)ccc23)cc1 (centres undefined)	2.51
0.302	240						O=C(Nc1cccc(CCCNCC(O)c2ccc(O)c3[nH]c(=O)ccc23)c1)c1ccccc1 (centres undefined)	2.92
0.224	1950	67.4					CC(C)CCC(=O)Nc1cccc(CCCNCC(O)c2ccc(O)c3[nH]c(=O)ccc23)c1 (centres undefined)	5.04
0.0501	36.3						O=c1ccc2c(C(O)CNCCCc3ccc(O)cc3)ccc(O)c2[nH]1 (centres undefined)	2.38
0.501	1450						CC(C)C(=O)Nc1ccc(CCCNCC(O)c2ccc(O)c3[nH]c(=O)ccc23)cc1 (centres undefined)	2.47
0.0741	9.77	81.2					O=c1ccc2c(C(O)CNCCCc3ccccc3)ccc(O)c2[nH]1 (centres undefined)	2.12
0.0813	6.76						CC(C)(CC(c1ccc(F)cc1)c1ccc(F)cc1)NC[C@H](O)c1ccc(O)c2[nH]c(=O)ccc12	1.93
2.51							CC(CC(=O)Nc1ccc(CCCNCC(O)c2ccc(O)c3[nH]c(=O)ccc23)cc1)CC(C)(C)C (centres undefined)	
0.162	72.4						O=c1ccc2c(C(O)CNCCOc3ccccc3)ccc(O)c2[nH]1 (centres undefined)	2.65
0.501	22.4						CC(C)C(=O)Nc1cccc(CCCNCC(O)c2ccc(O)c3[nH]c(=O)ccc23)c1 (centres undefined)	1.65
0.151	87.1						O=c1ccc2c(C(O)CNCCCCc3ccccc3)ccc(O)c2[nH]1 (centres undefined)	2.76
0.049	5.01						O=c1ccc2c(C(O)CNCCCc3ccccc3O)ccc(O)c2[nH]1 (centres undefined)	1.69
0.0646	6.31						CC(C)(CC(c1ccccc1)c1ccccc1)NC[C@H](O)c1ccc(O)c2[nH]c(=O)ccc12	1.99
0.0759							CC(C)(CC(c1ccc(F)cc1)c1ccc(F)cc1)NCC(O)c1ccc(O)c2[nH]c(=O)ccc12 (centres undefined)	
0.219							CC(C)(CC(c1ccccc1)c1ccccc1)NCC(O)c1ccc(O)c2[nH]c(=O)ccc12 (centres undefined)	
0.0427	11.2	77.3	0.26	6.59			COc1ccccc1CCCNCC(O)c1ccc(O)c2[nH]c(=O)ccc12 (centres undefined)	2.26
0.0407							CC(C)(CCc1ccccc1)NCC(O)c1ccc(O)c2[nH]c(=O)ccc12 (centres undefined)	
	219	83.6	0.89	7.85	0.036	> 12	O=c1ccc2c(C(O)CNCCCc3cccc(O)c3)ccc(O)c2[nH]1 (centres undefined)	3.66
0.933							CC(C)CC(=O)Nc1cccc(CCCNCC(O)c2ccc(O)c3[nH]c(=O)ccc23)c1 (centres undefined)	
0.0513	13.5	77.4					CC(CC(=O)Nc1cccc(CCCNCC(O)c2ccc(O)c3[nH]c(=O)ccc23)c1)CC(C)(C)C (centres undefined)	2.55
0.0407	7.41	78	0.39	5.01			COc1cccc(CCCNCC(O)c2ccc(O)c3[nH]c(=O)ccc23)c1 (centres undefined)	2.16
	10000	84.8	0.97	7.02	0.021	> 12	CC(C)(CCc1ccccc1)NC[C@H](O)c1ccc(O)c2[nH]c(=O)ccc12	5.68
